Activity calls are given as the source filed them. The rule behind the calls is not given here.
What was measured:
[1] = Cytotoxicity against human HGF cells; type: cell-based
[2] = Cytotoxicity against human HPC cells; type: cell-based
[3] = Cytotoxicity against human HPLF cells; type: cell-based
[4] = system: HL-60; assay: Cytotoxicity against human HL60 cells; type: functional
Summary of the method: (§1)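 Each value is the mean of two independent determinations.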

[5] = system: HSC-2; assay: Cytotoxicity against human HSC2 cells; type: functional; summary of the method: as §1
[6] = system: HSC-4; assay: Cytotoxicity against human HSC4 cells; type: functional; summary of the method: as §1
[7] = system: HL-60; assay: Selectivity index, ratio of CC50 for human normal cells to CC50 for human HL60 cells; type: functional
Summary of the method: (§2)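 Ratio of the mean CC50 over three normal human lines (HGF gingival fibroblasts, HPC pulp cells, HPLF periodontal ligament fibroblasts) to the CC50 for the given tumor line. Each CC50 is the mean of two independent determinations.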

[8] = system: HSC-2; assay: Selectivity index, ratio of CC50 for human normal cells to CC50 for human HSC2 cells; type: functional; summary of the method: as §2
[9] = system: HSC-4; assay: Selectivity index, ratio of CC50 for human normal cells to CC50 for human HSC4 cells; type: functional; summary of the method: as §2
[10] = system: HL-60; assay: Induction of bell-shaped internucleosomal DNA fragmentation in human HL60 cells at 1 to 2 uM after 7 hrs; type: functional, cell-based
[11] = system: HSC-2; assay: Induction of bell-shaped internucleosomal DNA fragmentation in human HSC2 cells at 2 to 32 uM after 7 hrs; type: functional, cell-based
[12] = system: HSC-2; assay: Induction of acidic organelles formation in human HSC2 cells at 4 to 8 uM after 6 hrs; type: functional, cell-based
Summary of the method: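 Acidic organelle formation scored in HSC-2 cells after 6 h exposure; reference condition was culture in Hank's balanced salt solution for 1 h.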

[13] = system: HT-29; assay: Cell cycle arrest in human HT-29 cells assessed as accumulation at G1 phase at 5 uM after 48 hrs by flow cytometry; type: functional
Summary of the method: (§3)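 HT29 cells plated and grown 48 h to 50–60% confluency, then exposed to compound for 48 h. Cells trypsinized, PBS-washed, fixed overnight in 70% ethanol at 4 °C. Held 1 h on ice, then DNA content read by flow cytometry.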

[14] = system: HT-29; assay: Cell cycle arrest in human HT-29 cells assessed as accumulation at sub-G1 phase at 5 uM after 48 hrs by flow cytometry; type: functional; summary of the method: as §3
[15] = system: HT-29; assay: Cell cycle arrest in human HT-29 cells assessed as accumulation at S phase at 5 uM after 48 hrs by flow cytometry; type: functional; summary of the method: as §3
[16] = system: HT-29; assay: Cell cycle arrest in human HT-29 cells assessed as accumulation at G2/M phase at 5 uM after 48 hrs by flow cytometry; type: functional; summary of the method: as §3
[17] = system: HT-29; assay: Cytotoxicity against human HT-29 cells after 96 hrs by MTT assay; type: functional, cell-based; conditions: HT-29, 96 h
Summary of the method: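 HT29 cells (ATCC) kept in DMEM with 10% fetal calf serum under 5% CO2 at 37 °C. Cells detached with trypsin and seeded at 9000 cells/well, then allowed 24 h to attach. Compound added at a range of concentrations; medium-only wells served as controls. After 96 h, proliferation was estimated from MTT reduction read at 540 nm.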

Structure (SMILES)	CC50 [1] [µM]	CC50 [2] [µM]	CC50 [3] [µM]	CC50 [4] [nM]	CC50 [5] [nM]	CC50 [6] [nM]	Selectivity Index [7]	Selectivity Index [8]	Selectivity Index [9]	Activity [10]	Activity [11]	Activity [12]	Activity [13] [%]	Activity [14] [%]	Activity [15] [%]	Activity [16] [%]	IC50 [17] [µM]
Cl.O=C1/C(=C/c2ccc(Cl)cc2)CN(C(=O)c2ccc(OCCN3CCOCC3)cc2)C/C1=C\c1ccc(Cl)cc1	400	> 400	360	36000	71000	18000	> 11	>5.5	>22								
CC[N+](C)(CC)CCOc1ccc(C(=O)N2C/C(=C\c3ccccc3)C(=O)/C(=C/c3ccccc3)C2)cc1.[I-]	160	170	79	82000	130000	82000	1.7	1.1	1.7								
CCN(CC)CCOc1ccc(C(=O)N2C/C(=C\c3ccc(Cl)cc3)C(=O)/C(=C/c3ccc(Cl)cc3)C2)cc1.Cl	230	> 400	> 400				>7.5	>2.1	>10								
Cl.O=C1/C(=C/c2ccc([N+](=O)[O-])cc2)CN(C(=O)c2ccc(OCCN3CCOCC3)cc2)C/C1=C\c1ccc([N+](=O)[O-])cc1	12	8.2	9.3	350	760	740	28	13	13								
CCN(CC)CCOc1ccc(C(=O)N2C/C(=C\c3ccc([N+](=O)[O-])cc3)C(=O)/C(=C/c3ccc([N+](=O)[O-])cc3)C2)cc1.Cl	5	4.5	5.9				20	5.2	4.6								
CCN(CC)CCOc1ccc(C(=O)N2C/C(=C\c3ccccc3)C(=O)/C(=C/c3ccccc3)C2)cc1.Cl	4.2	12	6	610	3100	2000	12	2.4	3.7								
Cl.O=C1/C(=C/c2ccccc2)CN(C(=O)c2ccc(OCCN3CCOCC3)cc2)C/C1=C\c1ccccc1	83	95	30	1200	2400	2400	58	29	29	Active	inactive	Active	50.5	11.4	25.2	11.1	3.75
CC[N+](C)(CC)CCOc1ccc(C(=O)N2C/C(=C\c3ccc([N+](=O)[O-])cc3)C(=O)/C(=C/c3ccc([N+](=O)[O-])cc3)C2)cc1.[I-]	93	130	13	29000	67000	61000	2.7	1.2	1.3								
CN(C)CCOc1ccc(C(=O)N2C/C(=C\c3ccc([N+](=O)[O-])cc3)C(=O)/C(=C/c3ccc([N+](=O)[O-])cc3)C2)cc1.Cl	7	5.2	5.9	310	930	710	19	6.5	8.5								
CC[N+](C)(CC)CCOc1ccc(C(=O)N2C/C(=C\c3ccc(C)cc3)C(=O)/C(=C/c3ccc(C)cc3)C2)cc1.[I-]	34	29	8.3	16000	17000	17000	1.5	1.4	1.4								
Cl.O=C1/C(=C/c2ccccc2)CN(C(=O)c2ccc(OCCN3CCCCC3)cc2)C/C1=C\c1ccccc1	4.6	12	7.4	1400	3000	2500	5.7	2.7	3.2								
N[C@@H](Cc1ccc(N(CCCl)CCCl)cc1)C(=O)O	> 200	> 200	> 200				>33	>5.7	>2.5								
CCN(CC)CCOc1ccc(C(=O)N2C/C(=C\c3ccc(C)cc3)C(=O)/C(=C/c3ccc(C)cc3)C2)cc1.Cl	3.6	9.3	4.6				7.3	2.6	2.5								
Cc1ccc(/C=C2\CN(C(=O)c3ccc(OCCN4CCOCC4)cc3)C/C(=C\c3ccc(C)cc3)C2=O)cc1.Cl	10	49	12	1200	1600	2000	20	15	12								
Cl.O=C1/C(=C/c2ccc([N+](=O)[O-])cc2)CN(C(=O)c2ccc(OCCN3CCCCC3)cc2)C/C1=C\c1ccc([N+](=O)[O-])cc1	8	3.9	4.9	290	860	900	19	6.5	6.2								
Cc1ccc(/C=C2\CN(C(=O)c3ccc(OCCN(C)C)cc3)C/C(=C\c3ccc(C)cc3)C2=O)cc1.Cl	7.9	7.2	3.4	850	1400	2100	7.3	4.4	3								
Cc1ccc(/C=C2\CN(C(=O)c3ccc(OCCN4CCCCC4)cc3)C/C(=C\c3ccc(C)cc3)C2=O)cc1.Cl	6	15	5.5	2300	2900	4100	3.8	3	2.2								
CN(C)CCOc1ccc(C(=O)N2C/C(=C\c3ccc(Cl)cc3)C(=O)/C(=C/c3ccc(Cl)cc3)C2)cc1.Cl	23	11	4.3	1700	2300	1800	7.5	5.6	7.1								
Cl.O=C1/C(=C/c2ccc(Cl)cc2)CN(C(=O)c2ccc(OCCN3CCCCC3)cc2)C/C1=C\c1ccc(Cl)cc1	> 400	> 400	340				>6	>3.5	>7.9								
CC[N+](C)(CC)CCOc1ccc(C(=O)N2C/C(=C\c3ccc(Cl)cc3)C(=O)/C(=C/c3ccc(Cl)cc3)C2)cc1.[I-]	> 400	> 400	9.4	64000	> 400000	220000	>4.2	0.7	>1.2								
CN(C)CCOc1ccc(C(=O)N2C/C(=C\c3ccccc3)C(=O)/C(=C/c3ccccc3)C2)cc1.Cl	3.6	13	8.9	1000	3800	2100	8.5	2.2	4.1								

Reference: ChEMBL document CHEMBL1156843, “3,5-Bis(benzylidene)-1-[4-2-(morpholin-4-yl)ethoxyphenylcarbonyl]-4-piperidone hydrochloride: a lead tumor-specific cytotoxin which induces apoptosis and autophagy” (Bioorg Med Chem Lett, 2010)
